# Only some compounds are listed: those with a hit (about 2.5% of all), similar ones and a draw of the others.
# NadD inh: inhibitors of Staphylococcus aureus NadD; purified NadD enzyme, colorimetric absorbance read-out; inhibition, % at 20 µM; 0.78% of 360,000 active; AID 602399; in the data active = inhibition above about 26%
# MsrA act: activators of bovine methionine sulfoxide reductase A | activation, % at 10.6 µM | purified bovine MsrA, absorbance read-out | 0.3% of 360,000 active; in the data active = activation above about 7.5%;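 also: 0% = vehicle and 100% = reference activator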
# NR2E3 ag-1: NR2E3 (human) agonism; Q9Y5X4; GST-NR2E3/biotin-RetCOR TR-FRET, 1536-well; inhibition of corepressor binding, % at 4.78 µM; 0.12% of 320,000 active;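 active = percent inhibition above the cutoff of mean plus 3 SD of all tested compounds, set per screening campaign, cut at about 20% in these data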;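 also: 0% = DMSO wells and 100% = biotin wells as full block of FRET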
#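 System: GST-NR2E3 and biotin-RetCOR proteins; probe or stimulus: 7 nM biotin-RetCOR; doses: compound at 4.8 µM, single dose; schedule: Compound–protein incubation for 5 h at 4 °C; detection: time-resolved FRET; read-out: percent inhibition; controls: biotin wells as high control, 0.6% DMSO wells as low control; format: 1536-well plates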
# GalR3 antagonist: blocks the human galanin receptor 3; O60755; HEK293 GalR3-CNG cAMP membrane potential fluorescence; galR3 body fused to GalR1 C-terminus; inhibition, % at 3 µM; 0.44% of 360,000 active; AID 651719;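 active = inhibition above the screen-wide average plus 3 SD, cut at about 13% in these data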;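 also: forskolin and galanin both at EC90 stimulate the cells; cAMP rise reported by CNG channel membrane potential dye signal; 0% = forskolin plus galanin with DMSO and 100% = forskolin alone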
# Target sequence (O60755 1-299 limits assumed): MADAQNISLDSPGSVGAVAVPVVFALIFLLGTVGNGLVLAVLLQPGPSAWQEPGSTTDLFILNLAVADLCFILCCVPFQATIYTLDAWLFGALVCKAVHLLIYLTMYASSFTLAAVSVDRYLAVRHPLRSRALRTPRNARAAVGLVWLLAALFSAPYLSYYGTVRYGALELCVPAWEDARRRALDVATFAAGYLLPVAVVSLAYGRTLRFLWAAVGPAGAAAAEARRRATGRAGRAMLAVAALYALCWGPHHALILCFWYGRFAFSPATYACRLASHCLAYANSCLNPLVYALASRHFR
# MsrA inhibitor: inhibits bovine methionine sulfoxide reductase A; purified bovine MsrA, absorbance read-out; inhibition, % at 15.5 µM; 0.75% of 360,000 active; AID 651718; in the data active = inhibition above about 4.5%;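 also: 0% = vehicle wells with enzyme and 100% = reference inhibitor wells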
# NR2E3 ag-2: human photoreceptor-specific nuclear receptor agonism. CHO-S Gal4-NCOR/VP16-NR2E3 two-hybrid, luciferase. inhibition of corepressor binding, % at 3.98 µM. 0.35% of 360,000 active. AID 602229;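 active = inhibition above the mean of all tested compounds plus 3 SD, cut at about 70% in these data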;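 also: 0% = DMSO with NR2E3 transfected cells and 100% = cells lacking NR2E3 construct; higher means lower luciferase signal from less NR2E3 corepressor binding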
# An asterisk follows results filed as active; nt = no result given.
SMILES,NadD inh,MsrA act,NR2E3 ag-1,GalR3 antagonist,MsrA inhibitor,NR2E3 ag-2
CCN(CC)S(=O)(=O)c1ccc(N2CCCC2)c(C(=O)OCC(=O)/C(C#N)=C(\C)N)c1,-2,-1,2,-5,0,-19
COc1ccc(-c2ccc(CCC(=O)O)n2CC(=O)Nc2cccc(OC)c2)cc1,-5,-2,3,-8,4.7*,-14
CCSc1nc2sc3c(c2c2nnc(SCC(=O)NCc4ccco4)n12)CCCC3,nt,nt,2,nt,nt,nt
O=c1o[nH]c(-c2ccccc2)c1C1=NCCCCC1,-4,0,-1,-1,0,15
O=C(/C=C/c1cc[n+](CC(=O)c2ccc3cccc4c3c2CC4)cc1)c1ccc2cccc3c2c1CC3,83*,-8,-4,nt,nt,-27
COC(=O)c1cc(Br)c(=O)n(-c2ccccn2)c1,-1,-14,0,1,0,22
Cn1cnc([N+](=O)[O-])c1Oc1cccc2ccccc12,-2,-2,0,3,1,0
COc1ccc(C(CNC(=O)CNC(=O)c2cccc(C)c2)N2CCOCC2)cc1 (stereo unspecified),-6,0,-2,-5,-1,-14
COc1ccccc1NC(=O)C1=C(C)NC(SCC(=O)c2ccccc2)=C(C#N)C1c1ccco1 (stereo unspecified),36*,-14,nt,nt,nt,-47
O=C(NCc1ccccn1)c1cc2cc(Br)ccc2oc1=O,0,-2,-2,nt,nt,-14
CCOc1ccc(CC2S/C(=N/N=C/c3ccco3)NC2=O)cc1 (stereo unspecified),1,-3,2,-2,4,10
Cc1ccc(S(=O)(=O)/N=C2/C=C(Sc3ncn[nH]3)C(=O)c3ccccc32)cc1,50*,3,7,nt,nt,106*
COc1cc(C(=O)Nc2nnc(Cc3ccccc3)s2)cc(OC)c1OC,-1,-2,nt,-10,0,1
CSCc1c(C(=O)NC2CCCc3ccccc32)oc2ccccc12 (stereo unspecified),7,-5,0,-1,0,-12
Oc1ccc(C23CC4CC(CC(C4)C2)C3)cc1O,35*,-4,1,-8,0,-3
Cc1ccc(N=Cc2cc(Cc3ccccc3Cl)cc([N+](=O)[O-])c2O)c(O)c1,42*,-10,-4,nt,nt,5
O=C(/C=C/Nc1ccc(S(=O)(=O)Nc2ncccn2)cc1)c1cccs1,3,-1,1,-6,0,-31
COc1cccc(-c2cccc(-c3nc(C(=O)Nc4ccc(-c5ccccc5)cc4)cc4c3[C@H](CCO)N(S(=O)C(C)(C)C)C4)c2)c1 (stereo partly specified),35*,-11,nt,nt,nt,12
COc1ccc(NC(=O)C(=O)N/N=C/c2cc(C)n(-c3cccc(Cl)c3Cl)c2C)c(OC)c1,36*,-7,0,-2,-1,-4
O=C(CCSc1nc2ccccc2s1)N/N=C/c1c(O)ccc2ccccc12,30*,-2,-1,-5,3,-17
CC[n+]1c(/C=C/c2ccc(N(C)C)cc2)ccc2ccccc21,15,-9,-25,8,0,21
CCc1ccc2[nH]c3nc(N/N=C/c4ccc(O)cc4O)nnc3c2c1,39*,-1,0,-9,0,22
COc1cc(/C=N/Nc2nnc3c(n2)[nH]c2ccccc23)ccc1O,-1,-3,-1,-3,4.6*,-46
CCOC(=O)c1cnc(SCC(=O)Nc2ccc(NC(C)=O)c(OC)c2)nc1N,-2,-3,1,-4,1,4
CC1CCCC(C)N1/N=C/c1cc(Br)c(O)c(Br)c1 (stereo unspecified),nt,nt,7,1,4.6*,nt
SMILES,NadD inh,MsrA act,NR2E3 ag-1,GalR3 antagonist,MsrA inhibitor,NR2E3 ag-2
O=Cc1cc([N+](=O)[O-])ccc1N1CCOCC1,-1,-4,3,-6,3,2
CC(Sc1nnc(NC2CCCCC2)s1)C(=O)Nc1ccc2c(c1)C(=O)c1ccccc1C2=O (stereo unspecified),38*,1,-1,-4,1,-95
CCOC(=O)c1c(-n2cnnn2)sc2c1CCCC2,-3,-3,3,-6,0,-13
O=C(N/N=C/c1cc(Br)cc([N+](=O)[O-])c1O)c1ccc(NC(=O)c2ccc(F)cc2)cc1,54*,-2,-1,-5,-1,-2
CCOC(=O)c1ccc(NC(=O)Nc2nc3ccccc3s2)cc1,4,-10,nt,-3,1,18
COc1ccc(NC(=O)c2cnc3sccn3c2=O)cc1,-6,-9,-1,-1,3,-47
CN1C=C/C(=C\c2cc[n+](C)c3ccccc23)c2ccccc21,1,5,nt,-3,48*,-9
Cc1nn(-c2ccccc2)c(C)c1/C=N/N1CCN(c2ccccn2)CC1,8,-2,5,2,0,0
COc1cc(/C=N/Nc2nncn2/N=C/c2ccc(O)c(OC)c2)ccc1O,-3,5,-4,-6,4.6*,-54
CN1CCN(/N=C/c2nc(-c3ccccc3)n3ccccc23)CC1,-4,-6,-11,-3,2,-8
COc1cc(C)c(CN2CCC(Cc3ccccc3)CC2)cc1C,-9,-4,nt,-5,0,11
O=C1c2ccccc2S(=O)(=O)c2cc(C(=O)N3CCN(c4c(Cl)cncc4Cl)CC3)ccc21,7,-4,-1,-4,0,-15
CN(/N=C\c1ccc(O)c(O)c1)c1nc(-c2ccccc2)cc(-c2ccccc2)n1,33*,-6,-1,-5,2,6
COc1cc(C(=O)N/N=C/c2sc(=O)n(-c3ccccc3)c2Cl)cc(OC)c1OC,5,-1,1,-9,3,-35
CCOc1ccc(-c2nn(-c3ccccc3)cc2/C=C2\SC(N)=NC2=O)cc1C,32*,-11,-1,-3,-1,9

# Screens as filed in PubChem BioAssay.
